ChEMBL document CHEMBL1177857, “Functionalized aurones as inducers of NAD(P)H:quinone oxidoreductase 1 that activate AhR/XRE and Nrf2/ARE signaling pathways: synthesis, evaluation and SAR” (Eur J Med Chem, 2010)

What was measured:
[1] = Induction of NQO1 activity in mouse Hepa-1c1c7 cells at 5 uM after 48 hrs relative to control
[2] = Induction of NQO1 activity in mouse Hepa-1c1c7 cells at 25 uM after 48 hrs relative to control
[3] = Cytotoxicity against mouse Hepa-1c1c7 cells assessed as cell survival at 25 uM after 48 hrs by MTT assay; assay type: cell-based; conditions: read-out: Activity
Procedure, shortened: (§1)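 MTT (0.5 mg/ml) added for 3 h at 37 °C, formazan dissolved in DMSO and read at 590 nm. Survival (%) = (A treated − A blank)/(A untreated − A blank) × 100.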

[4] = Cytotoxicity against mouse Hepa-1c1c7 cells assessed as cell survival at 5 uM after 48 hrs by MTT assay; assay type: cell-based; conditions: read-out: Activity
Procedure, shortened: as §1

| Compound | fold change (FC) [1] | fold change (FC) [2] | viability at 48 h, 25 µM [3] | viability at 48 h, 5 µM [4] |
| --- | --- | --- | --- | --- |
| COc1ccc(/C=C2\Oc3ccc(O)cc3C2=O)cc1 | 1 | 1.17 |  |  |
| O=C1/C(=C/c2ccccc2)Oc2cc(O)ccc21 | 1.14 | 1.85 | 110% | 115% |
| COc1cc(OC)c2c(c1)O/C(=C\c1ccc(N3CCN(C)CC3)cc1)C2=O | 1.25 | 1.4 | 89% | 93% |
| O=C1Oc2ccc(O)cc2/C1=C/c1cccc(F)c1 | 1.14 | 1.32 | 120% | 127% |
| COc1cc(OC)c2c(c1)O/C(=C\c1ccc([N+](=O)[O-])cc1)C2=O | 1.61 | 1.6 | 88% | 88% |
| COc1ccc(/C=C2\C(=O)Oc3ccc(O)cc32)cc1 | 1.35 | 1.71 | 118% | 110% |
| O=C1/C(=C/c2ccc(Cl)cc2)Oc2ccc(O)cc21 | 1.32 | 1.18 |  |  |
| N#Cc1ccc(/C=C2\Oc3ccc(O)cc3C2=O)cc1 | 1.3 | 1.25 |  |  |
| COc1ccc(/C=C2\Oc3cc(O)ccc3C2=O)cc1 | 1.19 | 1.5 | 95% | 91% |
| O=C1/C(=C/c2ccccc2)Oc2ccc(O)cc21 | 2.28 |  |  |  |
| O=C1/C(=C/c2ccc(O)cc2)Oc2ccc(O)cc21 | 1.22 | 0.94 |  |  |
| O=C1Oc2ccc(O)cc2/C1=C/c1ccc(F)cc1 | 1.2 | 1.23 | 121% | 101% |
| COc1cc(OC)c2c(c1)OC(Cc1ccccc1)C2=O (configuration not stated) | 1.46 |  |  | 95% |
| COc1cc(OC)c2c(c1)O/C(=C\c1cccnc1)C2=O | 1.8 | 1.9 | 98% | 94% |
| O=C1Oc2ccc(O)cc2/C1=C/c1ccccc1 | 1.15 | 1.37 | 94% | 89% |
| Cc1ccc(/C=C2\Oc3cc(O)ccc3C2=O)cc1 | 1.59 | 0.9 | 100% | 98% |
| COc1ccc(/C=C2\Oc3cc(OC)cc(OC)c3C2=O)cc1 [4,4',6-TRIMETHOXY-AURONE] | 1.06 | 0.91 | 87% | 93% |

| Compound | fold change (FC) [1] | fold change (FC) [2] | viability at 48 h, 25 µM [3] | viability at 48 h, 5 µM [4] |
| --- | --- | --- | --- | --- |
| O=C1/C(=C/c2ccc(O)cc2)Oc2cc(O)ccc21 |  |  | 98% | 100% |
| O=C1Oc2ccc(O)cc2/C1=C/c1ccccc1F | 1.05 | 1.34 | 114% | 102% |
| O=C1Oc2ccc(O)cc2/C1=C/c1ccccc1Cl | 1.02 | 1.3 | 87% | 93% |
| O=C1Oc2ccc(O)cc2/C1=C/c1ccc(O)cc1 | 1.3 | 1.6 | 101% | 111% |
| COc1cc(OC)c2c(c1)O/C(=C\c1ccc(C(F)(F)F)cc1)C2=O | 1.08 | 0.83 | 93% | 90% |
| O=C1Oc2ccc(O)cc2/C1=C/c1cccc(O)c1 | 1.64 | 1.83 | 87% | 95% |
| COc1cc(OC)c2c(c1)O/C(=C\c1ccc(Cl)cc1)C2=O | 2.13 |  |  | 93% |
| Cc1ccc(/C=C2\Oc3ccc(O)cc3C2=O)cc1 | 1.14 | 1.36 |  |  |
| COc1cc(OC)c2c(c1)O/C(=C\c1ccc(N(C)C)cc1)C2=O | 1.16 | 0.96 | 98% | 101% |
| COc1cc(OC)c2c(c1)O/C(=C\c1ccc(C)cc1)C2=O | 1.34 | 1.34 | 93% | 89% |
| O=C1/C(=C/c2cccc(O)c2)Oc2ccc(O)cc21 | 1.29 | 1.66 | 89% | 98% |
| COc1cc(OC)c2c(c1)OC(=O)/C2=C\c1ccc(Cl)cc1 | 1.42 | 1.9 | 110% | 115% |
| O=C1/C(=C/c2ccccc2Cl)Oc2ccccc21 | 0.92 | 1.17 | 98% | 111% |
| COc1cccc(/C=C2\Oc3ccc(O)cc3C2=O)c1 | 1.19 | 1.18 | 110% | 104% |
| COc1cc(OC)c2c(c1)O/C(=C\c1ccc(C#N)cc1)C2=O | 1.36 | 1.37 | 95% | 91% |
| N#Cc1ccc(/C=C2\Oc3cc(O)ccc3C2=O)cc1 | 1.15 | 1.31 | 90% | 94% |

Further lines, with some results ahead:

| fold change (FC) [1] | fold change (FC) [2] | Compound | viability at 48 h, 25 µM [3] | viability at 48 h, 5 µM [4] |
| --- | --- | --- | --- | --- |
| 1.49 | 1.1 | COc1cc(OC)c2c(c1)OC(=O)/C2=C\c1ccccc1O | 89% | 121% |
| 1.03 | 1.4 | COc1cc(OC)c2c(c1)O/C(=C\c1ccc(O)cc1O)C2=O |  | 51% |
| 1.18 | 1.29 | COc1cc(OC)c2c(c1)O/C(=C\c1ccc(O)cc1)C2=O | 89% | 94% |
| 1.48 | 1.52 | COc1ccccc1/C=C1\Oc2cc(O)cc(O)c2C1=O | 100% | 103% |
| 1.22 | 1.01 | COc1cccc(/C=C2\Oc3cc(O)ccc3C2=O)c1 | 84% | 85% |
| 1.33 | 1.71 | O=C1/C(=C/c2ccccc2Cl)Oc2ccc(O)cc21 | 94% | 98% |
| 1.39 | 1.3 | O=C1/C(=C/c2ccccc2)Oc2cc(O)cc(O)c21 | 100% | 110% |
| 1.47 | 1.6 | COc1cc(/C=C2\Oc3cc(O)cc(O)c3C2=O)cc(OC)c1OC | 94% | 99% |
| 1.6 | 1.58 | O=C1/C(=C/c2cccc(O)c2)Oc2cc(O)cc(O)c21 | 106% | 111% |
| 1.15 | 0.82 | COc1ccc(/C=C2\Oc3cc(O)cc(O)c3C2=O)cc1 | 114% | 109% |
| 1.02 | 1.3 | O=C1/C(=C/c2ccccc2Cl)Oc2cc(O)ccc21 | 117% | 120% |
| 1.14 | 1.35 | N#Cc1ccc(/C=C2\Oc3cc(O)cc(O)c3C2=O)cc1 | 102% | 115% |
| 0.91 | 1.59 | COc1cccc(/C=C2\Oc3cc(OC)cc(OC)c3C2=O)c1 | 103% | 100% |
| 1.59 | 1.7 | O=C1/C(=C/c2ccc(Cl)cc2)Oc2cc(O)cc(O)c21 | 96% | 93% |
| 1.01 | 1.44 | COc1ccccc1/C=C1\C(=O)Oc2ccc(O)cc21 | 110% | 92% |
| 1.45 | 1.71 | O=C1/C(=C/c2cccc(Cl)c2)Oc2cc(O)cc(O)c21 | 86% | 96% |
| 0.46 | 0.61 | COc1ccccc1/C=C1\Oc2cc(O)ccc2C1=O | 96% | 95% |
| 1.79 | 1.42 | COc1cc(OC)c2c(c1)O/C(=C\c1ccccc1C)C2=O | 87% | 91% |
| 1.79 | 1.5 | COc1cc(OC)c2c(c1)O/C(=C\c1cnc3ccccc3c1)C2=O | 97% | 93% |
| 1.38 | 1.49 | Cc1ccc(/C=C2\Oc3cc(O)cc(O)c3C2=O)cc1 | 95% | 103% |
